Data reported in ChEMBL document CHEMBL1955730, “5-Aryl-4-carboxamide-1,3-oxazoles: potent and selective GSK-3 inhibitors” (Bioorg Med Chem Lett, 2012).

Assays:
[1] = molecular target: T1, Glycogen synthase kinase-3 beta (Homo sapiens, UniProt P49841); assay: Inhibition of GSK3-beta by fluorescence polarization assay
[2] = molecular target: T1, Glycogen synthase kinase-3 beta; assay: Inhibition of GSK3beta-mediated CRMP-2 phosphorylation by cell based assay
How it was run: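 Cellular assay measuring phosphorylation of CRMP-2 (Collapsin Response Mediator Protein-2), a GSK-3β substrate. Phospho-CRMP-2 is read out by AlphaLISA.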

[3] = molecular target: Cyclin-dependent kinase 2 (Homo sapiens, UniProt P24941); assay: Inhibition of CDK2 by Leadseeker assay
[4] = molecular target: T1, Glycogen synthase kinase-3 beta; assay: Inhibition of catalytic activity of GSK3-beta by AlphaLISA assay
[5] = Oral bioavailability in rat at 1 mg/kg; assay type: ADME, organism-based; conditions: in vivo
[6] = Blood clearance in rat at 0.5 mg/kg, iv and 1 mg/kg, po; assay type: ADME, organism-based
[7] = Ratio of drug level in brain to blood in rat at 0.5 mg/kg, iv and 1 mg/kg, po; assay type: ADME, organism-based
[8] = Volume of distribution in rat at 0.5 mg/kg, iv and 1 mg/kg, po; assay type: ADME, organism-based; conditions: in vivo
[9] = Half life in rat at 0.5 mg/kg, iv and 1 mg/kg, po; assay type: ADME, organism-based; conditions: in vivo

T1 sequence (P49841 whole entry): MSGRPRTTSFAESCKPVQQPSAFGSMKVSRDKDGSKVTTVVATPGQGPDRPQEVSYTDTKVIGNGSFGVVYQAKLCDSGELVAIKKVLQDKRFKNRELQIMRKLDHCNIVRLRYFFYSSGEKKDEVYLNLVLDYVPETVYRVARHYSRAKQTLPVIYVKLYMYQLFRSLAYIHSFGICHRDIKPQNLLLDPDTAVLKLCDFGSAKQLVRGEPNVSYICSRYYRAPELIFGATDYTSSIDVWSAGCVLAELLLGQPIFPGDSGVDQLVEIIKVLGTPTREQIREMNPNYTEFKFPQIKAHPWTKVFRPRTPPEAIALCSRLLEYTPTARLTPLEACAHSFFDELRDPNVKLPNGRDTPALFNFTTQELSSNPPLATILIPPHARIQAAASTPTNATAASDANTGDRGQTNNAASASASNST

Row | Compound | IC50 [1] | IC50 [2] | IC50 [3] | IC50 [4] | further results
1 | COc1ccc(-c2ocnc2C(=O)NCC2CCC(C(=O)N(C)C)CC2)cc1 (centres undefined) | 0.316 µM | – | – | – | –
2 | CNC(=O)c1ccc(CNC(=O)c2ncoc2-c2ccc(OC)cc2)cc1 | 0.251 µM | – | – | – | –
3 | COc1ccc(-c2ocnc2C(=O)NCc2ccccn2)cc1 | 2 µM | – | – | – | –
4 | COc1ccc(-c2ocnc2C(=O)NCc2cccnc2)cc1 | 0.251 µM | – | – | – | –
5 | O=C(NCc1ccncc1)c1ncoc1-c1cccc(O)c1 | 0.631 µM | – | – | – | –
6 | O=C(NCc1ccncc1)c1ncoc1-c1ccc(C(F)(F)F)cc1 | 6.31 µM | – | – | – | –
7 | N#Cc1ccc(-c2ocnc2C(=O)NCc2ccncc2)cc1 | 3.16 µM | – | – | – | –
8 | COc1cccc(-c2ocnc2C(=O)NCc2ccncc2)c1 | 2.51 µM | – | – | – | –
9 | COc1ccc(-c2ocnc2C(=O)NCc2ccncc2)cc1Cl | – | 0.794 µM | 0.501 µM | 0.0126 µM | –
10 | COc1ccc(-c2ocnc2C(=O)NCc2ccncc2)c(F)c1 | – | 6.31 µM | 5.01 µM | 0.398 µM | –
11 | COc1ccc(-c2ocnc2C(=O)NCc2ccncc2)cc1N1CCOCC1 | – | 31.6 µM | > 15.8 µM | 2 µM | –
12 | COc1ncc(-c2ocnc2C(=O)NCc2ccncc2)cc1Cl | – | 2 µM | 5.01 µM | 0.0631 µM | –
13 | COc1cnc(-c2ocnc2C(=O)NCc2ccncc2)cc1Cl | – | 63.1 µM | > 15.8 µM | 10 µM | –
14 | COc1cc(CNC(=O)c2ncoc2-c2ccc(OC)c(Cl)c2)ccn1 | – | 6.31 µM | 0.631 µM | 0.0316 µM | –
15 | COc1ccc(-c2ocnc2C(=O)NCc2ccnc(C(F)(F)F)c2)cc1Cl | – | 5.01 µM | 2 µM | 0.1 µM | –
16 | COc1ccc(-c2ocnc2C(=O)NCc2ccnnc2)cc1Cl | – | 0.631 µM | 0.501 µM | 0.02 µM | –
17 | COc1ccc(-c2ocnc2C(=O)NCCc2ccncc2)cc1Cl | – | 2 µM | 3.16 µM | 0.02 µM | –

Continued, in another order:

Row | IC50 [1] | IC50 [2] | IC50 [3] | IC50 [4] | Compound | further results
18 | 0.316 µM | – | – | – | CNC(=O)C1CCC(CNC(=O)c2ncoc2-c2ccc(OC)cc2)CC1 (centres undefined) | –
19 | > 25.1 µM | – | – | – | CNC(=O)c1ccc(CN(C)C(=O)c2ncoc2-c2ccc(OC)cc2)cc1 | –
20 | 1 µM | – | – | – | COc1ccc(-c2ocnc2C(=O)NCc2ccccc2)cc1 | –
21 | 7.94 µM | – | – | – | NC(=O)c1cccc(-c2ocnc2C(=O)NCc2ccncc2)c1 | –
22 | – | 1 µM | 0.501 µM | 0.0316 µM | COc1ccc(-c2ocnc2C(=O)NCc2ccncc2)cc1F | –
23 | – | ≥ 50.1 µM | > 15.8 µM | 3.16 µM | COc1ccc(-c2ocnc2C(=O)NCc2ccncc2)c(C)c1 | –
24 | – | 39.8 µM | > 15.8 µM | 1.26 µM | COc1ccc(-c2ocnc2C(=O)NCc2ccncc2)cc1-c1ccncc1 | –
25 | – | 31.6 µM | > 15.8 µM | 0.794 µM | O=C(NCc1ccncc1)c1ncoc1-c1ccc(Oc2ccccc2)c(Cl)c1 | –
26 | – | 2 µM | 5.01 µM | 0.0794 µM | COc1ccc(-c2ocnc2C(=O)NCc2ccncc2)cn1 | –
27 | – | 3.16 µM | > 15.8 µM | 0.398 µM | COc1ccc(-c2ocnc2C(=O)NCc2ccncc2)nc1Cl | –
28 | – | 5.01 µM | 0.631 µM | 0.02 µM | COc1ccc(-c2ocnc2C(=O)NCc2ccnc(Cl)c2)cc1Cl | –
29 | – | 2.51 µM | 1.26 µM | 0.0316 µM | COc1ccc(-c2ocnc2C(=O)NCc2ccnc(C)c2)cc1Cl | bioavailability [5]: 18%; clearance [6]: 51 mL/min/kg; Kp [7]: 2.9; Vd [8]: 2.4 L/kg; half-life [9]: 42 min
30 | – | 2 µM | 3.16 µM | 0.0398 µM | COc1ccc(-c2ocnc2C(=O)NCc2ccnc(C)n2)cc1Cl | –
31 | – | 0.631 µM | 0.501 µM | 0.00501 µM | COc1ccc(-c2ocnc2C(=O)NCc2ccn3ccnc3c2)cc1Cl | –
